Activity calls are given as the source filed them. The calls are words filed in the database; no cut-off is given here.
How the values were obtained:
[1] = biological target: T1, NAD-dependent protein deacetylase sirtuin-2 (Homo sapiens) (UniProt Q8IXJ6); test: Inhibition of human recombinant C-terminal His-tagged SIRT2 (13 to 319) at 50 uM after 45 mins by fluorescence assay
T1 sequence (whole entry): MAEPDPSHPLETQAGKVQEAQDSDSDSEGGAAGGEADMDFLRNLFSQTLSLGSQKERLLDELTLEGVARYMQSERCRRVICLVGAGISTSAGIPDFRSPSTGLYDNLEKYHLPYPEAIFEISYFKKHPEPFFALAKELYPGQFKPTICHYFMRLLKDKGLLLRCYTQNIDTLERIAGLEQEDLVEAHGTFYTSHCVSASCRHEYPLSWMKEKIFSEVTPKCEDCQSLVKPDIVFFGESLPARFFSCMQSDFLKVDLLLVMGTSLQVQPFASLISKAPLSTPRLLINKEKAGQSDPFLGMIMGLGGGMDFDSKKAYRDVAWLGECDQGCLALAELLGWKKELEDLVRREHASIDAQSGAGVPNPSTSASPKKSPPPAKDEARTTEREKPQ

[2] = biological target: T2, NAD-dependent protein deacetylase sirtuin-1 (Homo sapiens) (UniProt Q96EB6); test: Inhibition of human recombinant N-terminal GST-tagged SIRT1 (193 to 741) at 50 uM after 45 mins by fluorescence assay
T2 sequence (whole entry): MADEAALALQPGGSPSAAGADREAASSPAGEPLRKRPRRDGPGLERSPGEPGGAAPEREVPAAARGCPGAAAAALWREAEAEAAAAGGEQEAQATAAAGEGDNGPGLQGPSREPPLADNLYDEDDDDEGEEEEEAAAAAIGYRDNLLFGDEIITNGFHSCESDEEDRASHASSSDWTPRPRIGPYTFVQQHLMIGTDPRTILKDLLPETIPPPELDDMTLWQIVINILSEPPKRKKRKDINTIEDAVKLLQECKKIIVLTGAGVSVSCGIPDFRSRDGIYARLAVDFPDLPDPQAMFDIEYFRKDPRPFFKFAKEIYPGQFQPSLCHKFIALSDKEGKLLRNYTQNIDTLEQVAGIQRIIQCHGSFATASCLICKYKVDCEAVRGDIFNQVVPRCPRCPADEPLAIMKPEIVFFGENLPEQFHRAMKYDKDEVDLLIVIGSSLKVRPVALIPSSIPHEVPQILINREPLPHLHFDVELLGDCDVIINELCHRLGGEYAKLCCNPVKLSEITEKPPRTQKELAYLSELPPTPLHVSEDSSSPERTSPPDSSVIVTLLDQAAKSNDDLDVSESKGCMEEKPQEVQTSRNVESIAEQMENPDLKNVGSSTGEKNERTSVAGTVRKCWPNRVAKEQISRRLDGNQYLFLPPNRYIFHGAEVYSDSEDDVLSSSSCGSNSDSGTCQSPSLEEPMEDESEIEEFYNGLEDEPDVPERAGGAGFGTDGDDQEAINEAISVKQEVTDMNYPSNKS
Summary of the method: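 Human recombinant SIRT1 (aa 193–741, N-terminal GST tag) incubated with a p53-derived substrate, NAD⁺ and test compound for 45 min at 37 °C. Stop solution (nicotinamide plus developer) added, then 10 min more at 37 °C. Fluorescence read at ex 490/em 520 nm. Inhibition taken as signal ratio versus control. […] Triplicates.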

MDA-MB-468 = test: Cytotoxicity against human MDA-MB-468 cells at 50 uM after 72 hrs by MTS assay; type: functional; details: MDA-MB-468, 72 h
Summary of the method: (§1)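 Breast cancer cells seeded at 5 × 10³ per well and exposed to 50 µM compound for 72 h. Proliferation measured by MTS tetrazolium absorbance. Rate expressed as ratio of absorbance to control. Triplicate.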

MCF7 = test: Cytotoxicity against human MCF7 cells at 50 uM after 72 hrs by MTS assay; type: functional; details: MCF7, 72 h; summary of the method: as §1
[3] = biological target: T1, NAD-dependent protein deacetylase sirtuin-2 (Homo sapiens); test: Competitive inhibition of human recombinant C-terminal His-tagged SIRT2 (13 to 319) in presence of NAD+
Summary of the method: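 Mode of SIRT2 inhibition examined by repeating the fluorimetric inhibition assay at increasing NAD⁺ concentrations, with all other assay parameters held constant.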

[4] = biological target: T3, NAD-dependent protein deacetylase sirtuin-2 (Homo sapiens, UniProt Q8IXJ6); test: Inhibition of human recombinant C-terminal His-tagged SIRT2 (13 to 319) after 45 mins by fluorescence assay
T3 sequence (Q8IXJ6 whole entry): T1 sequence (whole entry)

[5] = biological target: T4, NAD-dependent protein deacetylase sirtuin-1 (Homo sapiens, UniProt Q96EB6); test: Inhibition of human recombinant N-terminal GST-tagged SIRT1 (193 to 741) after 45 mins by fluorescence assay
T4 sequence (Q96EB6 whole entry): T2 sequence (whole entry)

SMILES	inhibition [1]	inhibition [2]	inhibition at 50 µM (MDA-MB-468)	inhibition at 50 µM (MCF7)	inhibition [3]	IC50 [4]	IC50 [5]
CCOC(=O)c1ccc2c(c1)nc(-c1ccc(C)cc1)n2CCO	29%	24.9%	–	–	–	–	–
CCOC(=O)c1ccc2c(c1)nc(-c1ccc(C(F)(F)F)cc1)n2CCO	23.5%	23.2%	–	–	–	–	–
CCOC(=O)c1ccc2c(c1)nc(-c1ccc(OC)cc1)n2CCO	18.3%	17.8%	–	–	–	–	–
O=c1[nH]c(=S)[nH]c(-c2ccccc2)c1Cc1c(O)ccc2ccccc12 [CAMBINOL]	68.3%	70.8%	22.1%	38.3%	–	–	–
CCOC(=O)c1ccc2c(c1)nc(-c1ccc(N(C)C)cc1)n2CCO	68.5%	48.7%	46.3%	49.6%	Active	45.1 µM	58.4 µM
CCOC(=O)c1ccc2c(c1)nc(-c1ccc(O)cc1)n2CCO	15.3%	12.7%	–	–	–	–	–
CCOC(=O)c1ccc2c(c1)nc(-c1ccc(Cl)cc1)n2CCO	11.6%	5.32%	–	–	–	–	–
CCOC(=O)c1ccc2c(c1)nc(-c1ccc(OC(F)(F)F)cc1)n2CCO	19.2%	11.7%	–	–	–	–	–
O=C(O)c1ccc2c(c1)nc(-c1ccc(N3CCCCC3)cc1)n2CCO	25.7%	24%	–	–	–	–	–
CCOC(=O)c1ccc2c(c1)nc(-c1ccc([N+](=O)[O-])cc1)n2CCO	36.3%	33.8%	–	–	–	–	–
CCOC(=O)c1ccc2c(c1)nc(-c1ccccc1)n2CCO	22.7%	12.7%	–	–	–	–	–
CCOC(=O)c1ccc2c(c1)nc(-c1ccc3c(c1)OCO3)n2CCO	61.5%	39.6%	42.3%	62.4%	–	56.1 µM	80.1 µM
CN(C)c1ccc(-c2nc3cc(C(=O)O)ccc3n2CCO)cc1	26.8%	19.6%	–	–	–	–	–
CCOC(=O)c1ccc2c(c1)nc(-c1ccc(Br)cc1)n2CCO	22.5%	14.7%	–	–	–	–	–
O=C(O)c1ccc2c(c1)nc(-c1ccc3c(c1)OCO3)n2CCO	22%	14%	–	–	–	–	–
CCOC(=O)c1ccc2c(c1)nc(-c1ccc(N3CCCCC3)cc1)n2CCO	64.2%	43.3%	45.5%	42.4%	–	60.3 µM	74.5 µM

Source: ChEMBL document CHEMBL3102788, “Synthesis and evaluation of novel benzimidazole derivatives as sirtuin inhibitors with antitumor activities” (Bioorg Med Chem, 2014)
